Screens: PubChem, several laboratories
MC4R antagonist: antagonists of human melanocortin 4 receptor (MC4R). P32245. MC4R-expressing cells, MTII-stimulated cAMP, LANCE TR-FRET. inhibition, % at 6.5 µM. 360,000 compounds, 0.48% hits;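 active = inhibition above its plate's cutoff, the mean of tested wells on that plate plus 3 SD, cut at about 29% in these data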
Target sequence (P32245 whole entry, looked up): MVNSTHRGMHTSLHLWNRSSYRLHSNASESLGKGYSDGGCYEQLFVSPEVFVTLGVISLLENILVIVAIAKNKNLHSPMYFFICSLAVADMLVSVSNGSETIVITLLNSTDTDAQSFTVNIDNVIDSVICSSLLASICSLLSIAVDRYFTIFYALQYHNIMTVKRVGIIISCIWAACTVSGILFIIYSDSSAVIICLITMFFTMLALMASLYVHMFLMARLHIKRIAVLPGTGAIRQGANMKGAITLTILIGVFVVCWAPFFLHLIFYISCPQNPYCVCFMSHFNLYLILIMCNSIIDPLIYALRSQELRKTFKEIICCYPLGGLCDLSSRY
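System – human MC4R-expressing U2OS cells · Also added – Melanotan II · Dosing – one concentration, 6.5 µM nominal · Timing – 30-min compound, 1-h challenge, 1-h detection, room temperature · Measured by – Eu-cAMP/anti-cAMP TR-FRET, emission 671 nm · Replicates – singlicate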
MC4R barr agon: human MC4R agonism via beta-arrestin; U2OS MC4R beta-arrestin complementation, luminescence; percent of melanotan II response, DMSO zero; P32245; 360,000 compounds, 0.98% hits; activation, % at 8.9 µM;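 active = activation above a per-plate cutoff, the mean activation of sample wells on that plate plus 3 SD, cut at about 8% in these data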
PGE2 EP2 inh: EP2 receptor (human) inhibition; 260,000 compounds, 0.52% hits; P43116; C6 glioma cells expressing human EP2, cAMP TR-FRET; cells stimulated with saturating PGE2; inhibition, % at 25 µM; AID 1422;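 active = percent inhibition above 40 after rounding to a whole number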;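 note: rat C6 glioma host cells with rolipram phosphodiesterase inhibitor present; the protocol text gives 20 µM as final concentration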
Target sequence (P43116 whole entry, looked up): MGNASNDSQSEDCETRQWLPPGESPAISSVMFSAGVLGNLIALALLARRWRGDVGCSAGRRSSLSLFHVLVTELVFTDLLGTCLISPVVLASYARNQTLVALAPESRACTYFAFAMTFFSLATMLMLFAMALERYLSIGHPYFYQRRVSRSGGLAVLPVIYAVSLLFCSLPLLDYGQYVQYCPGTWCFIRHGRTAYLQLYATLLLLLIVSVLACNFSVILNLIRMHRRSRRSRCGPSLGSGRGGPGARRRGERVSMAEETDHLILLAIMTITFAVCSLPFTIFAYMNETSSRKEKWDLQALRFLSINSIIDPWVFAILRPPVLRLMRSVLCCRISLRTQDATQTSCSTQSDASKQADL
EP2 mod: modulators of human EP2 prostaglandin E2 receptor; P43116; EP2-expressing cells, cAMP HTRF FRET, PGE2 co-stimulation; induction, % at 25 µM; 260,000 compounds, 0.83% hits; AID 940;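 active = compounds whose cAMP rise, as percent of the full-agonist control response, exceeds 60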;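 note: rat C6 glioma line stably carrying human EP2 under a CMV promoter; the protocol text gives 20 µM as final concentration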
T cell modulator: T cell immune modulation candidate; AID 2052; 2C CD8+ T cell-vesicle binding, flow cytometry; stronger effect = lower value; response (vesicle binding), % at 7 µM; 330,000 compounds, 0.068% hits;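 active = response, share of CD8 T cells binding vesicles, and their 90th percentile fluorescence all below set limits, cut at about 80% in these data, passing the limit was not always enough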;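 note: values below 100% mean blocked vesicle binding to the CD8+ T cells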
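incubation = binding step 1.5 h, 37 °C, antibody labelling 20 min, ice | test system = 2C mouse CD8+ T cells | read-out basis = percent CD8+ FL2 mean versus row control | controls = Peptide-free naked vesicles (low) and QL9 vesicles with 0.7% DMSO vehicle (high) | detection = flow cytometry of vesicle-bound cells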
Granule exo inh: blocks lytic granule exocytosis | TALL-104 LAMP-1 surface exposure, flow cytometry; cells stimulated with thapsigargin and PMA | inhibition, % at 10 µM | 360,000 compounds, 0.66% hits | AID 651702;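 active = inhibition above about 55%, limit read from the data; inconclusive = no clear call, values can overlap the other calls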
Granule exo CP1: blocks lytic granule exocytosis; shares compounds with Granule exo inh; TALL-104 cells, LAMP-1 externalization, flow cytometry; stimulated with PMA plus thapsigargin; inhibition, % at 10 µM; 1,500 compounds, 11% hits; AID 651954; in the data active = inhibition above about 60%
Numbers stand for hits; 0 = inactive; ? = inconclusive; - = no result given. Compounds with a hit are over-represented: about 2.6% of the library has one in this group of screens.

SMILES	MC4R antagonist	MC4R barr agon	PGE2 EP2 inh	EP2 mod	T cell modulator	Granule exo inh	Granule exo CP1
O=C(N/N=C/c1cccc(O)c1)c1ccc(COc2cccc3cccnc23)cc1	0	0	0	0	0	0	-
CCN(c1ccccc1)S(=O)(=O)c1ccc(OC)c(NC(=O)CNCCc2ccccc2)c1	0	0	0	0	0	85	0
Oc1ccccc1-c1nc(NC2CCCC2)c2ccccc2n1	0	0	-	-	0	64	0
CCCCCc1c(-c2ccccc2OC)ncn1CCc1ccccc1OC	-	-	-	-	-	67.7	0
Cc1ccc(C(=O)C(C)[n+]2cccc(C(N)=O)c2)cc1 (stereo not drawn)	0	0	0	0	0	0	-
CCOc1ccc(-c2cc(C(=O)NCCCn3ccnc3)c3cc(Br)ccc3n2)cc1	0	0	-	-	0	79.3	79.9
Cc1c(Cl)ccc2c(C(O)CBr)cc(-c3ccccc3)nc12 (stereo not drawn)	0	0	-	-	-	63.7	0
COc1cccc(-c2nc(N3CCCCC3)c3ccccc3n2)c1O	0	0	-	-	0	76.6	0
Cc1cc(Br)ccc1OCc1nnc(-c2ccccc2)o1	0	0	-	-	-	73.4	0
CC(C)(C)c1ccc2c(c1)C(=O)c1ccccc1C2=O	0	0	0	0	0	0	-
Cn1c(NC(=O)CC2CCCCC2)cc(=O)n(C)c1=O	0	0	0	0	0	0	-
COc1ccccc1NC(=O)CSCC(=O)N1c2ccccc2CCc2ccccc21	0	0	0	0	0	0	-
CC(C)C[C@H](NC(=O)c1nc[nH]c1C(=O)NCC(=O)OCc1ccccc1)C(=O)OCc1ccccc1	0	0	-	-	0	0	-
O=C1C(=O)N(C/C=C/c2ccccc2)c2ccccc21	0	0	-	-	0	61.7	0
CCOC(=O)c1ccc(NC(=O)c2sc3nc(N4CCOCC4)c4c(c3c2N)CCCC4)cc1	0	0	-	-	0	93	0
Cc1cc(N/N=C/c2ccc(F)cc2)nc(NCc2ccccc2)n1	0	0	0	0	0	0	-
N#Cc1ccc(N2CCOCC2)nc1	0	0	0	0	0	0	-
CCN(CC)CCOc1ccccc1C(C)=O	0	0	0	0	0	0	-
COc1cccc(CN2C(=O)[C@H]3Cc4c([nH]c5ccccc45)C(C)(C)N3C2=O)c1	0	0	0	-	-	77.9	0
COc1cc(-c2cnc3c(NC=O)cc(-c4ccccc4)cn23)cc(OC)c1OC	0	0	-	-	-	0	-
CCN(c1ccccc1)S(=O)(=O)c1ccc(OC)c(NC(=O)Cc2ccc(F)cc2)c1	0	0	-	-	0	0	-
COc1ccc(OC)c(S(=O)(=O)Nc2cccc3c(O)cccc23)c1	0	0	-	-	0	0	-
O=C(Nc1ccc(S(=O)(=O)Nc2ccccc2)cc1)c1ccc(CN2CCOCC2)cc1	0	0	0	0	0	75.7	0
COc1ccccc1C(=O)Nc1ccc(S(=O)(=O)N2CCN(C)CC2)cc1	0	0	-	-	0	0	-
CCCc1ccc(OCc2nc(-c3ccc(NC(=O)c4ccco4)cc3)no2)cc1	0	0	0	0	0	0	-
SMILES	MC4R antagonist	MC4R barr agon	PGE2 EP2 inh	EP2 mod	T cell modulator	Granule exo inh	Granule exo CP1
COc1ccc(C(C)(C)C)cc1NC(=O)COC(=O)c1cc(SC)ccc1Cl	0	0	0	0	0	0	-
O=C(CNC1CCCCC1)Nc1ccc(S(=O)(=O)N2CCCCC2)cc1	0	0	0	0	0	78.0	0
Clc1ccc(-c2ccnc(-n3cccc3)n2)s1	0	0	0	0	0	0	-
COc1ccc(N(CC(=O)NC(C)c2ccccc2)S(=O)(=O)c2ccc(C)cc2)cc1 (stereo not drawn)	0	0	-	-	0	87	0
Cc1ccc(NC(=O)c2cc(-c3ccc(C)o3)nc3ccccc23)cc1	0	0	0	0	0	84.0	0
COC(=O)CSc1cc(C)nc(SC)n1	0	0	0	0	0	0	-
CCc1cc2cccc(C)c2nc1SCC(=O)Nc1ccccc1	-	-	0	0	-	-	-
CC(NC(=O)CCC(=O)NC(C)C1COc2ccccc2O1)C1COc2ccccc2O1 (stereo not drawn)	0	0	0	0	0	0	-
Cc1nc(-c2ccc(Cl)cc2)sc1C1(C)CC(c2ccccc2)=NO1 (stereo not drawn)	0	0	0	-	-	83.2	0
COc1ccc(-c2cnc3c(NC=O)cc(-c4ccc(C(=O)N5CCOCC5)cc4)cn23)cc1OC	0	0	-	-	-	0	-
COc1ccc(C(CNC(=O)CSc2ccccc2C)N(C)C)cc1 (stereo not drawn)	0	0	-	-	0	0	-
O=C(Cc1cccs1)NCc1ccccc1F	0	0	0	0	0	0	-
Cc1ccc(S(=O)(=O)CCC(=O)N(CCCN2CCOCC2)c2nc3ccccc3s2)cc1	0	0	-	-	0	65	0
COc1ccc(C(=O)N(CCc2ccccc2)Cc2cccs2)c(OC)c1	0	0	-	-	0	63.6	0
Cc1cc(=O)c(C(=O)OC(C)C(=O)NC(N)=O)nn1-c1ccc(Cl)cc1 (stereo not drawn)	0	0	-	-	0	0	-
CCOC(=O)CSc1[nH]c2cc(OC)ccc2c1[N+](=O)[O-]	0	0	0	0	0	0	-
CN(NC(=O)c1ccc(Cl)cc1Cl)C1=NS(=O)(=O)c2ccccc21	0	0	0	0	0	0	-
CC(C)Cn1c(N)c(S(=O)(=O)c2cccs2)c2nc3ccccc3nc21	0	0	0	0	-	80.0	0
C=CCn1c(SCC(C)=O)nc2scc(-c3ccc(C)o3)c2c1=O	0	8.3	-	-	0	85.1	0
CCN(CC(=O)NCc1ccc(Cl)cc1)C(=O)CCOc1ccccc1C	0	0	-	-	0	80	0
NCCNC(=O)c1c(O)c2cccc3c2n(c1=O)CCC3	0	0	0	0	0	0	-
COc1ccc(-c2nnc(COc3ccc(Br)cc3C)o2)cc1	0	0	-	-	0	0	-
Cc1ccc(-c2nn(-c3ccccc3)cc2CNCc2ccccc2)cc1	0	9.5	0	0	0	70.3	91.7
COc1ccc(Cl)cc1-c1cc(C(=O)NCc2ccc(C(F)(F)F)cc2)[nH]n1	0	0	-	-	-	86.4	0
CSc1nc(C)c2c(n1)N(c1ccc(C(C)C)cc1)CC2	0	0	-	0	0	0	-
CCOc1ccc(N(CC(=O)NCc2ccc(Cl)cc2)S(=O)(=O)c2ccccc2)cc1	0	0	-	-	0	77	0
COc1ccc(NC(=O)C2CCCN(S(=O)(=O)c3c(C)n[nH]c3C)C2)cc1 (stereo not drawn)	0	0	0	0	0	0	-
CCCCCc1c(-c2cccc(Cl)c2)ncn1CCc1ccccc1OC	-	-	-	-	-	0	-
Fc1ccccc1CSc1nnnn1-c1ccc2c(c1)OCO2	0	0	0	0	0	0	-
CCCCC#Cc1ccc2c(c1)COc1c3ccccc3nn1-2	0	0	0	0	0	0	-
